From ChEMBL document CHEMBL2040798, “One-pot synthesis of novel isoindoline-1,3-dione derivatives bearing 1,2,4-triazole moiety and their preliminary biological evaluation” (Eur J Med Chem, 2012) come the findings set out here.

In general, IC50 refers to the point on the concentration scale where inhibition reaches its midpoint.

Assay [1] deals with HepG2. Briefly: Cell cycle arrest in human HepG2 cells assessed as G0/G1 phase cells at 16 uM after 24 hrs by flow cytometry (reference value: 54.65%). In kind it is functional. In general terms: Flow cytometry measures light scatter and fluorescence of single cells or particles in a stream.
Assay [2] deals with HepG2. Briefly: Induction of apoptosis in human HepG2 cells after 24 hrs by flow cytometry. Type of assay: functional, cell-based.
In assay [3] the test system is HepG2. Briefly: Cytotoxicity against human HepG2 cells after 48 hrs by MTT assay. Conditions: HepG2, 48 h. In kind it is functional, cell-based. In short, it runs like this:
(§1)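 MTT assay. Cells kept in DMEM with 10% FBS. HepG2 seeded at 1 × 10^4 cells/well; A549, PC-3M and MKN45 at 1.6 × 10^4 cells/well. Attachment 24 h at 37 °C. Compounds diluted in medium from 10 mM DMSO stocks; 0.1% DMSO served as negative control. Exposure 48 h at 37 °C, then MTT for 3 h. Formazan dissolved in DMSO and read at 570 nm. IC50 from a concentration series; mean of three independent experiments.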
A general note: Tetrazolium assays rely on reduction of a dye to a coloured formazan, in cell work by metabolically active cells.

Assay [4] relates to HepG2. Briefly: Cell cycle arrest in human HepG2 cells assessed as G2/M phase cells at 16 uM after 24 hrs by flow cytometry (reference value: 16.38%). Type of assay: functional.
For assay [5], the system named is HepG2. Put plainly: Cell cycle arrest in human HepG2 cells assessed as G0/G1 phase cells at 8 uM after 24 hrs by flow cytometry (reference value: 54.65%). In kind it is functional.
Assay [6] relates to HepG2. Briefly: Cell cycle arrest in human HepG2 cells assessed as S phase cells at 4 uM after 24 hrs by flow cytometry (reference value: 29.84%). Type of assay: functional.
The subject of assay [7] is HepG2. Put plainly: Cell cycle arrest in human HepG2 cells assessed as G2/M phase cells at 8 uM after 24 hrs by flow cytometry (reference value: 16.38%). In kind it is functional.
Assay [8] has as its system HepG2. Briefly: Cell cycle arrest in human HepG2 cells assessed as Sub-G0 phase cells at 4 uM after 24 hrs by flow cytometry (reference value: 2.48%). Type of assay: functional.
Assay [9] deals with MKN-45. Put plainly: Cytotoxicity against human MKN45 cells after 48 hrs by MTT assay. In kind it is functional, cell-based. Conditions: MKN-45, 48 h. In short, it runs like this: as §1
Assay [10] relates to HepG2. Briefly: Cell cycle arrest in human HepG2 cells assessed as Sub-G0 phase cells at 8 uM after 24 hrs by flow cytometry (reference value: 2.48%). In kind it is functional.
Assay [11] concerns HepG2. Briefly: Ratio of Fluorouracil IC50 to compound IC50 for human HepG2 cells. Type of assay: functional.
Assay [12] deals with HepG2. Put plainly: Cell cycle arrest in human HepG2 cells assessed as G0/G1 phase cells at 4 uM after 24 hrs by flow cytometry (reference value: 54.65%). Type of assay: functional.
The subject of assay [13] is A549. Put plainly: Cytotoxicity against human A549 cells after 48 hrs by MTT assay. Type of assay: functional, cell-based. Conditions: A549, 48 h. Summed up:
as §1

Assay [14] concerns Pyricularia grisea. Put plainly: Growth inhibition of Phyricularia oryzae Cav. at 150 mg/mL after 48 hrs by mycelium growth rate method. Type of assay: functional. Conditions: read-out: GI. Further details: dose or concentration left out as unconfirmed.
Assay [15] has as its system HepG2. Put plainly: Cell cycle arrest in human HepG2 cells assessed as G2/M phase cells at 4 uM after 24 hrs by flow cytometry (reference value: 16.38%). In kind it is functional.
Assay [16] in a line: Cytotoxicity against human PC3M cells after 48 hrs by MTT assay. In kind it is functional, cell-based. Conditions: PC-3M. Summed up: as §1
In assay [17] the test system is HepG2. Put plainly: Cell cycle arrest in human HepG2 cells assessed as S phase cells at 16 uM after 24 hrs by flow cytometry (reference value: 29.84%). Type of assay: functional.
Assay [18] concerns A549. Put plainly: Ratio of Fluorouracil IC50 to compound IC50 for human A549 cells. In kind it is functional.
Assay [19] concerns HepG2. Put plainly: Cell cycle arrest in human HepG2 cells assessed as Sub-G0 phase cells at 16 uM after 24 hrs by flow cytometry (reference value: 2.48%). Type of assay: functional.
Assay [20] concerns HepG2. Briefly: Cell cycle arrest in human HepG2 cells assessed as S phase cells at 8 uM after 24 hrs by flow cytometry (reference value: 29.84%). Type of assay: functional.

For the molecule `COc1cc(-c2nnc(SCC(=O)c3ccc(C)cc3)n2N2C(=O)c3ccccc3C2=O)cc(OC)c1OC`, the Activity was 36.7% in assay [1]; “Dose-dependent effect” in assay [2]; 6.31% in [4]; 37.45% in [5]; 25.41% in assay [6]; 11.38% in assay [7]. For the same molecule, the Activity in assay [8] is reported as 15.05%; in assay [10], 29.22%; in [12], 40.73%; in [15] it was 14.4%; in assay [17], 21.07%; in assay [19], 32.58%. In addition, the Activity in assay [20] came out at 17.5%. Moreover, the IC50 amounted to 9.44 µM in assay [3], 9.62 µM in assay [9], 6.76 µM in assay [13] and 11.7 µM in assay [16]. Besides, the “Ratio IC50” value in assay [11] and in assay [18] was 4 in each case. Also, the inhibition of growth in [14] was < 50%.

As to `C=CCSc1nnc(CC)n1N1C(=O)c2ccccc2C1=O`, the IC50 in assay [3], in [9], in assay [13] and in assay [16] was > 200 µM each time. Further, the inhibition of growth in assay [14] is < 50%.

As to `CSc1nnc(C)n1N1C(=O)c2ccccc2C1=O`, the IC50 in assay [3], in [9], in assay [13] and in [16] was > 200 µM each time. In addition, the inhibition of growth in assay [14] was < 50%.
